# Only a selection was taken, and hits are over-represented in it overall.
# Dyrk1A ADPGlo = inhibitors of rat Dyrk1A kinase; hit rate 0.43% among 310,000; AID 504441; inhibition, % at 12.5 µM; ADP-Glo luminescence, NFATc1 peptide; in the data active = inhibition above about 50%;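 also: plate controls were vehicle with enzyme for no effect and no enzyme for full effect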
# GSK3B inh = blocks human GSK3beta kinase activity | GST-GSK3beta kinase, ADP-Glo luminescence, 60 min; hits give low values | activity score (negative = inhibition), % at 10 µM | hit rate 0.038% among 300,000;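 active = more than half of replicate wells score below -50%, meaning over 50% inhibition versus plate controls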;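 also: 0% = median DMSO wells and -100% = median GW8510 positive control wells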
# Target sequence (P49841 whole entry, looked up): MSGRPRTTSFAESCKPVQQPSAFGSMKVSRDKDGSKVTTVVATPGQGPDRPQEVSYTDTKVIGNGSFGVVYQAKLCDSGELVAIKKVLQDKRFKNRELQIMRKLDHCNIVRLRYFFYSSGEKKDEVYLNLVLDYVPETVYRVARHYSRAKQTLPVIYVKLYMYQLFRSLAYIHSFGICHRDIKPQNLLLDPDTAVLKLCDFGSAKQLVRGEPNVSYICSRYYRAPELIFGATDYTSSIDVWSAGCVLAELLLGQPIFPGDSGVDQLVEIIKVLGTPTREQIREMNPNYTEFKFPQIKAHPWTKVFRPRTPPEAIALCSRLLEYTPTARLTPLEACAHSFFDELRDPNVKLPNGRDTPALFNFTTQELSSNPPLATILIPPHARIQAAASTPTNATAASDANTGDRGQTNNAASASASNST
#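 Test system: GST-fused GSK3beta enzyme, cell-free | Quantity: 1.6 ng GST-GSK3beta enzyme per well | Reagent: 25 µM ATP with peptide substrate | Schedule: 60 min enzyme reaction, room temperature | Signal: Luminescent ADP-Glo measurement of ADP formed | Read-out basis: Score relative to plate controls | Control set: DMSO and 20 µM GW8510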
# CDK5 p35 inh = CDK5/p35 (human) kinase inhibition; Q00535+Q15078; Recombinant CDK5/p35, ADP-Glo luminescence, 60 min; inhibition, % at 10 µM; hit rate 0.01% among 330,000;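 active = highest replicate inhibition of at least 50% and at least 75% of replicates reaching 50%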;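 also: plate controls were DMSO neutral control for no effect and GW8510 at 10 µM for full effect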
# GSK3 alpha inh = inhibitors of human GSK-3 alpha kinase. AID 2650. hit rate 0.1% among 320,000. P49840. inhibition, % at 10 µM. ADP-Glo luminescence, 60 min;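 active = more than half of replicates show inhibition above 20%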;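 also: GST-tagged GSK-3 alpha with peptide substrate and 25 µM ATP; 0% = DMSO neutral wells and 100% = GW8510 positive control wells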
# STK33 kinase inh = blocks human STK33 kinase activity; purified STK33, MBP phosphorylation, ADP-Glo luminescence; hit rate 0.073% among 320,000; inhibition, % at 10 µM; Q9BYT3;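 active = inhibition at or above 25%, using the most active replicate where run in duplicate; inactive = inhibition below 25%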
# Dyrk1A artifact = interferes with ADP-Glo luciferase readout without Dyrk1A; shares compounds with Dyrk1A ADPGlo; ADP-Glo luciferase artifact assay, no Dyrk1A, luminescence; AC50, µM (titrated, usually from 12 µM), inactives show at the top dose activity change, negative = inhibition; 1,300 tested, under 10 active; AID 588348;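 active = fitted half-maximal dose AC50 no more than ten times the top valid tested dose, with luminescence dropping as dose rises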
# Starred values were filed as active, the others as inactive; / = no result shown.
SMILES,Dyrk1A ADPGlo,GSK3B inh,CDK5 p35 inh,GSK3 alpha inh,STK33 kinase inh,Dyrk1A artifact
COc1cccc(OCCOc2ccc(/C=C3/SC(=S)NC3=O)cc2)c1,5.0,-20.8,1.0,-1.9,0.2,/
Cc1ccc(N=c2oc3cc(O)ccc3cc2C(N)=O)cc1,77.4*,-2.8,0.9,25.9,10.3,7.8%
COCCNc1cc(C)nc2c(-c3ccccc3OC)c(C)nn12,57.2*,-0.4,-1.8,-5.7,0.4,10.8%
O=C1CCCC2=C1Sc1ccc(Cl)cc1N2,54.2*,-5.4,-0.6,8.1,-1.1,8.6%
COc1cccc(Cn2cc(C)cc(NC(=O)NCc3ccccc3)c2=O)c1,-2.6,-8.7,-0.6,0.8,5.6,/
COc1c2c(cc3oc(=O)ccc13)OC(C)(C)C=C2,39.6,-1.7,3.0,2.6,1.8,/
COc1ccc2nc3cc(Cl)ccc3c(Nc3ccc(O)c(CN4CCN(C)CC4)c3)c2c1,61.7*,/,2.3,/,/,9.2%
O=C(CSc1nnc(C2CC2)n1CC1CCCO1)Nc1ccc(Cl)cc1 (stereo not drawn),-2.7,/,-3.1,-1.7,-2.4,/
O=C1C(C=NCc2cccnc2)=C(O)c2ccccc21,4.8,-1.6,2.3,/,/,/
Cc1cc2nncn2c2ccccc12,56.9*,1.0,1.4,-4.3,1.3,9.3%
CCOC(=O)CSC1=NC(=O)/C(=C/c2ccc(OC)cc2)S1,70.9*,-6.3,-0.1,2.3,0.4,8.0%
Oc1[nH]c2ccccc2c1N=NC(=S)N1CCOCC1,13.4,0.3,0.2,-4.1,-2.7,/
CCOc1ccc(Cl)cc1S(=O)(=O)N1CCC(C(=O)NCC2CCCO2)CC1 (stereo not drawn),4.8,4.2,0.7,-0.3,-0.5,/
O=C(c1cccc2c1-c1ccccc1/C2=N/O)N1CCCCC1,60.1*,-3.3,-1.9,4.1,7.0,10.1%
CCN(C(=O)COC(=O)CCc1c[nH]c2ccccc12)c1c(N)n(Cc2ccccc2)c(=O)[nH]c1=O,3.8,2.4,1.0,-1.6,-0.6,/
CC(C)NS(=O)(=O)c1ccc2c(c1)NCC2,-1.7,-0.2,1.1,-2.9,-0.5,/
CCN(C(=O)CSc1nnc(-c2ccccc2Cl)n1N)c1c(N)n(Cc2ccccc2)c(=O)[nH]c1=O,-2.0,/,0.0,/,/,/
COc1ccc(CCNC(=O)COC(=O)c2cc(S(=O)(=O)N3CCCC3)ccc2O)cc1,/,/,0.4,/,/,/
COC(CNC(=O)C1CCC(CNS(=O)(=O)c2c(C)cc(C)cc2C)CC1)OC (stereo not drawn),-0.3,-3.8,-1.8,0.2,-0.8,/
CCOc1ccc(/C=C2\SC(=S)N(C)C2=O)cc1OC,/,-3.0,/,-0.3,-0.6,/
O=C1NC(=S)SC1=Cc1cc(Br)ccc1O,83.7*,/,0.2,/,/,13.1%
COc1ccc(-c2cc(=O)oc3c(C)c(OC(C)C(=O)Nc4ccc(CN5CCOCC5)cc4)ccc23)cc1 (stereo not drawn),-5.5,3.0,1.5,-2.1,-1.6,/
O=C(Nc1cccc(-c2nn[nH]n2)c1)c1ccc(Br)s1,92.0*,-8.9,1.2,14.1,21.4,9.8%
CCOc1ccc(/C=C2\SC(N3CCc4ccccc4C3)=NC2=O)cc1,13.0,-1.1,-1.8,-1.8,-1.1,/
COc1ccc(/C=C2\SC(=O)NC2=S)cc1OC,58.0*,0.5,0.2,/,/,7.5%
SMILES,Dyrk1A ADPGlo,GSK3B inh,CDK5 p35 inh,GSK3 alpha inh,STK33 kinase inh,Dyrk1A artifact
O=C(O)c1[nH]c2ccc(Br)cc2c1CCN1C(=O)c2cccc([N+](=O)[O-])c2C1=O,51.4*,1.1,0.3,-0.7,2.5,11.9%
CCOC(=O)c1c(NC(=O)c2c(C(=O)O)cccc2[N+](=O)[O-])sc(C)c1C,-4.9,4.7,-0.5,-7.8,0.3,/
COc1ccc(-c2cc(=O)[nH][nH]2)cc1,62.8*,-5.8,1.9,0.8,0.7,8.2%
CC1Cc2ccccc2N1c1ncnc(N)c1[N+](=O)[O-] (stereo not drawn),28.4,-15.4,6.7,12.3,2.8,/
CCCCCCCCc1nnc(NC(=O)c2ccco2)s1,-9.9,2.0,4.0,-3.8,-0.6,/
COc1ccc2c3c(ccc2c1)C(=O)/C(=C/O)CC3,62.5*,/,5.3,/,/,9.3%
Cc1ccc(N2CN=c3s/c(=C\c4ccccn4)c(=O)n3C2)cc1,52.0*,-0.2,0.7,-1.3,-0.7,6.3%
O=c1oc2c(-c3cccc(F)c3)cc(O)cc2s1,65.3*,-2.0,-0.7,1.9,2.2,9.8%
COc1cc(/C=C2\SC(=O)NC2=O)ccc1Oc1ccc([N+](=O)[O-])cc1[N+](=O)[O-],77.2*,-4.3,1.0,1.6,-1.8,9.9%
CN(C)CCNc1ccc(CO)c2oc3ccc(O)cc3c(=O)c12,52.4*,/,1.0,/,/,6.2%
COC(=O)C1=C(C(=O)OC)C(c2cc(Br)ccc2O)c2sc(=O)[nH]c2S1 (stereo not drawn),63.3*,/,1.5,21.7,0.5,9.4%
O=S1(=O)c2cccc3cccc(c23)N1Cc1nnc(-c2ccccc2Br)o1,12.2,-1.8,3.1,0.7,-0.2,/
c1ccc(-c2nnc(-c3ccccc3)c(-c3c[nH]c4ccccc34)n2)cc1,1.6,-4.2,0.0,3.2,2.2,/
O=C(N/N=C/c1ccc(F)c(F)c1)c1cc2c(s1)-c1ccccc1CC2,-0.4,0.1,-1.8,-2.2,0.4,/
CC1CCCCN1C(=O)COC(=O)c1cccc(NS(=O)(=O)c2ccccc2)c1 (stereo not drawn),-13.9,1.8,-2.0,-3.8,-0.4,/
Cc1c(Br)c(=O)oc2c(Br)c(O)ccc12,77.3*,1.2,-0.1,0.1,-1.4,8.8%
Cc1c(C(=O)NCc2ccccc2CN2CCCC2)oc2ccc(F)cc12,/,/,-1.3,-1.1,0.0,/
COc1cccc2cc(CC(=O)c3ccc(C)cc3C)c(=O)oc12,8.9,0.5,-1.6,-2.5,0.2,/
COc1ccc(-c2cc(C)no2)cc1S(=O)(=O)N(C)c1ccc(C)cc1,/,1.4,/,-1.9,0.3,/
CC(C)CNC(=O)C(=O)NCC1CCCN1S(=O)(=O)c1cccs1 (stereo not drawn),0.8,0.9,0.5,0.3,-0.9,/
CCCc1nc2c([nH]1)c(=O)n(C)c(=O)n2C,5.6,0.4,-0.3,8.5,0.4,/
CN(C)Cc1c(C(=O)N/N=C/c2ccoc2)nnn1-c1nonc1N,25.1,-1.1,2.5,-0.3,0.6,/
O=C1C(C=NCc2ccncc2)=C(O)c2ccccc21,65.9*,4.2,2.6,2.0,1.5,9.6%
O=c1cc[nH]c2c1ccc1cccnc12,81.0*,-11.7,-4.4,/,1.2,9.5%
